This is an account of results in ChEMBL document CHEMBL4028901, “Novel Antitubercular 6-Dialkylaminopyrimidine Carboxamides from Phenotypic Whole-Cell High Throughput Screening of a SoftFocus Library: Structure-Activity Relationship and Target Identification Studies” (J Med Chem, 2017).

In brackets after ≈: the same amount, converted by molar mass. Bounds are passed on as bounds.

Data set [1] concerns Mycobacterium tuberculosis. In words: Antibacterial activity against cytochrome bd oxidase knockout GFP-fused Mycobacterium tuberculosis H37RvMA grown in GAST/Fe medium measured on day 7 and day 14 post inoculation by fluorescence plate reader assay. The format is functional.
The subject of data set [2] is Mycobacterium tuberculosis. Nature of the data set: Antibacterial activity against cytochrome bd oxidase knockout GFP-fused Mycobacterium tuberculosis H37RvMA grown in 7H9/GLU/ADC medium measured on day 7 and day 14 post inoculation by fluorescence plate reader assay. The class given is functional.
Data set [3] is described as follows: Kinetic solubility of the compound in pH 7.4 solution at 10 to 220 uM after 2 hrs by shake flask method. The format is physicochemical. As to conditions: for Kinetic_solubility: buffer, pH 7.4, 2 h, 220 µM.
Data set [4] has as its system Mycobacterium tuberculosis. In words: Antibacterial activity against Mycobacterium tuberculosis H37RvMA grown in 7H9/ADC medium measured 7 to 14 days post inoculation by broth microdilution method. The class given is functional. For orientation: Dilution methods test growth across graded concentrations, often in twofold steps.
The test system of data set [5] is Mycobacterium tuberculosis. In words: Antibacterial activity against Mycobacterium tuberculosis H37RvMA grown in GAST/Fe medium measured 7 to 14 days post inoculation by broth microdilution method. The format is functional. Summed up: (§1)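 H37RvMa grown to OD600 0.6–0.7, diluted 1:100 in GAST/Fe. Compounds two-fold serially diluted from a top concentration of 640 μM, in duplicate. Incubated at 37 °C with humidification.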

In the next data set the test system is Vero. Nature of the data set: Cytotoxicity against African green monkey Vero cells assessed as reduction in cell viability by MTT assay. The class given is cell-based. Conditions: Chlorocebus sabaeus. Summed up: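 MTT assay in Vero cells, samples in triplicate on one occasion. Stocks at 20 mg/mL in DMSO, diluted in complete medium as 10-fold serial dilutions over 6 concentrations. Emetine used as reference. IC50 derived by non-linear dose-response curve fitting.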
For orientation: Tetrazolium dyes change colour on reduction, which living cells bring about.

Data set [6] can be described thus: Kinetic solubility of the compound in fasted-state simulated intestinal fluid at 10 to 220 uM at pH 6.5 after 2 hrs by shake flask method. The class given is physicochemical. As to conditions: read-out: Kinetic_solubility. Summed up:
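Miniaturised shake flask. 10 mM DMSO stocks spiked 1:50 into duplicate FaSSIF (pH 6.5), 2% final DMSO. Shaken 2 h at 25 °C, filtered, analysed by HPLC-DAD against calibration standards (10–220 μM).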

Data set [7] is described as follows: Lipophilicity, log P of the compound at 100 uM at pH 7.4 after 3 hrs by shake-flask method. The class given is physicochemical. Conditions: buffer. Summed up: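 Shake-flask method run in triplicate. A 10 mM stock was spiked into a 1:1 mixture of phosphate buffer (pH 7.4) and n-octanol, then shaken at 1500 rpm on an orbital shaker for 3 h at room temperature.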

The test system of data set [8] is Liver. In words: Metabolic stability in rat liver microsomes assessed as compound remaining at 0.1 uM after 30 mins by LC-MS/MS analysis. Conditions: 0.5 h. The class given is ADME, microsome. Summed up: (§2)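 Compound at 0.1 μM incubated in duplicate with mouse, rat or pooled human liver microsomes (0.4 mg/mL) at 37 °C. Run with and without 1 mM NADPH, sampled at predetermined time points.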
In general terms: Liver microsomes are vesicles of endoplasmic reticulum, rich in cytochrome P450 enzymes.

The next data set deals with Plasma. In words: Fraction unbound in human plasma at 5 uM pre-incubated for 1 hr by ultra-centrifugation and LC-MS/MS method. The class given is ADME, cell-free. Summed up: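 Pooled human plasma spiked to 5 μM and pre-incubated 1 h at 37 °C. Duplicate aliquots ultracentrifuged 4 h at 37 °C; an unspun aliquot served as the total sample. Analyte measured by LC-MS/MS.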

Data set [9] deals with Liver. Nature of the data set: Metabolic stability in human liver microsomes assessed as compound remaining at 0.1 uM after 30 mins by LC-MS/MS analysis. The format is ADME, microsome. Conditions: 0.5 h. Summed up:
as §2

The test system of data set [10] is Liver. Nature of the data set: Metabolic stability in mouse liver microsomes assessed as compound remaining at 0.1 uM after 30 mins by LC-MS/MS analysis. The class given is ADME, microsome. Conditions: 0.5 h. Summed up: as §2
Data set [11] deals with Mus musculus. Nature of the data set: Apparent elimination half life in C57/BL6 mouse at 20 mg/kg, po measured up to 24 hrs post dose by LC-MS/MS analysis. The format is ADME, organism-based. Conditions: in vivo. Summed up: (§3)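 Male mice, 3 per route, not fasted, free access to water. Oral dose given as aqueous suspension in 0.5% (w/v) hydroxypropyl methylcellulose with 0.4% (v/v) Tween 80. Blood drawn into heparinised tubes at 0.5, 1, 3, 5, 8, 12 and 24 h, kept below -15 °C, protein-precipitated with ice-cold acetonitrile. Quantified by LC-MS/MS against standards made in drug-free mouse blood.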

Data set [12] deals with Mus musculus. Nature of the data set: Cmax in C57/BL6 mouse at 20 mg/kg, po measured up to 24 hrs post dose by LC-MS/MS analysis. The format is ADME, organism-based. On the set-up: dose 20 mg/kg, route oral. As to conditions: in vivo. Summed up:
as §3

For data set [13], the system named is Mus musculus. Nature of the data set: Tmax in C57/BL6 mouse at 20 mg/kg, po measured up to 24 hrs post dose by LC-MS/MS analysis. The class given is ADME, organism-based. Conditions: in vivo. Summed up:
as §3

Data set [14] has as its system Mus musculus. In words: AUC (0 to infinity) in C57/BL6 mouse at 20 mg/kg, po measured up to 24 hrs post dose by LC-MS/MS analysis. The class given is ADME, organism-based. On the set-up: dose 20 mg/kg, route oral, time infinity. Conditions: in vivo. Summed up: as §3
Data set [15] deals with Mus musculus. In words: Oral bioavailability in C57/BL6 mouse at 20 mg/kg measured up to 24 hrs post dose by LC-MS/MS analysis. The class given is ADME, organism-based. As to conditions: in vivo. Summed up: as §3
Data set [16] deals with Mus musculus. In words: Apparent elimination half life in C57/BL6 mouse at 5 mg/kg, iv measured up to 24 hrs post dose by LC-MS/MS analysis. The format is ADME, organism-based. Conditions: in vivo. Summed up: (§4)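 Male mice, 3 animals, not fasted, given an IV bolus in 10% DMSO, 50% propylene glycol/ethanol (4:1) and 40% polyethylene glycol or water. Blood sampled into heparinised tubes at 0.17, 0.5, 1, 3, 5, 8, 12 and 24 h, stored frozen, precipitated with ice-cold acetonitrile. Measured by LC-MS/MS with internal standards against blood-matrix calibration standards.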

Data set [17] deals with Mus musculus. In words: Volume of distribution in C57/BL6 mouse at 5 mg/kg, iv measured up to 24 hrs post dose by LC-MS/MS analysis. Conditions: in vivo. The format is ADME, organism-based. Summed up:
as §4

In data set [18] the test system is Mus musculus. Nature of the data set: AUC (0 to infinity) in C57/BL6 mouse at 5 mg/kg, iv measured up to 24 hrs post dose by LC-MS/MS analysis. The class given is ADME, organism-based. On the set-up: dose 5 mg/kg, route intravenous, time infinity. As to conditions: in vivo. Summed up:
as §4

Data set [19] concerns Mycobacterium tuberculosis. Nature of the data set: Antibacterial activity against wild type Mycobacterium tuberculosis H37Rv grown in GAST/Fe medium measured on day 14 post inoculation by broth microdilution method. As to conditions: 336 h. The class given is functional. Summed up:
as §1

For `CN(Cc1ccc(S(C)(=O)=O)cc1)c1cc(C(=O)Nc2ccccc2)ncn1`, the MIC99 (in general, the lowest concentration that inhibits either 99% of growth or 99% of the strains tested, depending on the study) was more than 125 µM in data set [1] and more than 125 µM in [2] (Mycobacterium tuberculosis, H37RvMA, read-out: MIC99). In [3], this compound had a Kinetic_solubility of 10 µM.

With `CN(Cc1ccc(C(F)(F)F)nc1)c1cc(C(=O)Nc2ccccc2)ncn1`, the MIC99 in data set [4] was 37 µM (≈ 14.3 µg/mL); in data set [5], 10 µM (≈ 3.87 µg/mL). The IC50 (commonly the point on the concentration scale where inhibition reaches its midpoint) in the data set with Vero is 258 µM. For the same compound, the solubility kinetic at 2 h in [6] was less than 5 µM. Further, the logD (in general, lipophilicity at a set pH, counting ionised and neutral species) at 3 h, 100 µM in [7] is 3.7. In addition, the Stability is 72% in the data set with Liver [8], 85% in the data set with Liver [9] and 87% in the data set on Liver [10]. Also, the Fu in the data set with Plasma was found to be 0.05%. Further, the “betat1/2(app)” value in the data set on Mus musculus [11] worked out at 7.2 h; in the data set on Mus musculus [16], 0.7 h. Also, in the data set with Mus musculus [12], the concentration peaked (Cmax) at 3.4 µM. Moreover, the time of peak concentration (Tmax) (commonly the time at which the peak concentration occurs) in the data set on Mus musculus [13] was determined as 4 h. Besides, the AUC – broadly, the area under the concentration-time curve, a measure of exposure – amounted to 1999 µM·min with Mus musculus [14] and 1179 µM·min in the data set with Mus musculus [18]. The same compound yielded a F in the data set with Mus musculus [15] of 42%. Moreover, the Vd (commonly the apparent volume that relates the amount in the body to the concentration in plasma or blood) in the data set on Mus musculus [17] came out at 0.7 L/kg.

Take `CN(Cc1ccc(F)cc1)c1cc(C(Nc2ccc(F)cc2)C(F)(F)F)ncn1` (configuration not stated): the MIC99 in [4] came out at 37 µM (≈ 15.1 µg/mL); in data set [5], 19 µM (≈ 7.76 µg/mL). Also, the IC50 with Vero was 41.7 µM. This compound also came in with a Kinetic_solubility in [3] of less than 5 µM.

For the compound `CN(Cc1ccc(F)cc1)c1cc(C(=O)Nc2ccccc2)cnn1`, the MIC99 in data set [4] and in data set [5] was more than 50 µM each time. Besides, in the data set with Vero, the IC50 was 279 µM. The Kinetic_solubility in data set [3] worked out at 40 µM.

For the compound `COc1ccc(NC(=O)c2cc(N(C)Cc3ccccc3)ncn2)cc1`, the MIC99 is 20 µM (≈ 6.97 µg/mL) in [4], 10 µM (≈ 3.48 µg/mL) in data set [5] and more than 20 µM in data set [2]. Also, the half-maximal inhibitory concentration (IC50) with Vero is 287 µM. Besides, in data set [6], the solubility kinetic at 2 h is less than 5 µM. Further, in data set [7], the logD at 3 h, 100 µM is 4.07.

In the case of `CN1CCN(c2ccc(NC(=O)c3cc(N(C)Cc4ccc(F)cc4)ncn3)cn2)CC1`, the MIC99 in data set [4] was more than 50 µM; in [5], 19 µM (≈ 8.27 µg/mL). Moreover, the IC50 in the data set with Vero amounted to 126 µM. In addition, the Kinetic_solubility in data set [3] is 150 µM.

On to `CN(Cc1ccc(F)cc1)c1cc(C(=O)Nc2ccccc2)ncn1`, for which the MIC99 in data set [4] was 6.25 µM (≈ 2.1 µg/mL); in data set [5], 1.56 µM (≈ 0.525 µg/mL); in [19] it was 10 µM (≈ 3.36 µg/mL). Besides, the IC50 in the data set on Vero turned out to be 297 µM. The same compound registered a Kinetic_solubility in data set [3] of less than 5 µM.

For `CN(Cc1ccc(F)cc1)c1nc(C(=O)Nc2ccccc2)cs1`, the MIC99 in [4] and in data set [5] was more than 50 µM throughout. For the same compound, the IC50 with Vero came out at 279 µM. The solubility kinetic at 2 h in data set [3] (pH 7.4 solution, pH 7.4, read-out: Kinetic_solubility) is less than 5 µM.
